# High-throughput results from PubChem BioAssay.
# This is a sample that favours compounds with a hit; in the whole collection about 1.3% have one here.
# Casp6 inh = inhibitors of human caspase-6. P55212. purified caspase-6, Z-VEID-R110 cleavage fluorescence. inhibition, % at 12.5 µM. 0.53% of 350,000 active;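 active = mean inhibition across replicates at least about 35%, with every replicate also reaching that limit, limit read from the data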;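 also: 0% = median of neutral control wells and 100% = no fluorescence left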
# Target sequence (P55212 24-179 limits assumed): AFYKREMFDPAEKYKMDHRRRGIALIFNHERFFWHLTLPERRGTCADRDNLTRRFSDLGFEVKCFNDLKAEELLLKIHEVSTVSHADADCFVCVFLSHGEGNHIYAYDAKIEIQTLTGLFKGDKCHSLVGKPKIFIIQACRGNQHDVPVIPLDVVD
# Target sequence (P55212 194-293 limits assumed): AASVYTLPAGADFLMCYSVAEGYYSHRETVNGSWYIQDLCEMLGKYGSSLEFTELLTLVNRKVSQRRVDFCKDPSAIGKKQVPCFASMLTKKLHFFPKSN
# TDP2 inh = blocks human TDP2 phosphodiesterase activity | O95551 | inhibition, % at 12.8 µM | recombinant TDP2, T5PNP hydrolysis, p-nitrophenol absorbance 415 nm | 0.34% of 370,000 active | AID 720702;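 active = inhibition above the mean of all tested compounds plus 3 SD, set per campaign, cut at about 25% in these data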;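 also: 0% = DMSO with enzyme and 100% = buffer with substrate but no TDP2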
#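 System – recombinant human TDP2 · Quantity – TDP2 enzyme at 120 nM final · Doses – single concentration, 12.8 µM nominal, with 1% DMSO · Incubation – 2 h at 37 °C · Measured by – epi absorbance of p-nitrophenol freed from T5PNP by hydrolysis · Read-out – % inhibition relative to enzyme-containing and enzyme-free wells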
# ARFGAP1 inhibitor = inhibits rat ARF GTPase activating protein 1; Q62848; 0.26% of 360,000 active; inhibition, % at 16.5 µM; Arfgap1-stimulated ARF1 GTP hydrolysis, GDP FP detection;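 active = inhibition above a per-plate limit, mean inhibition of low control wells plus 3 SD, cut at about 25% in these data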;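 also: 0% = DMSO wells with enzyme and 100% = wells lacking Arfgap1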
#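 System: truncated rat Arfgap1 GAP domain / Benchmarks: high control wells lacking Arfgap1, low control full reaction with DMSO / Times: compound-enzyme preincubation 20 min, reaction 120 min, detection 60 min, 25 °C / Repeats: one replicate per compound / Also added: human ARF1(Δ1-17)-GTP substrate / Measured by: Tracer-displacement fluorescence polarization with EDTA stop, 620/688 nm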
# ASAP1 inh = ASAP1 ArfGAP inhibition | Q9ULH1 | 0.19% of 360,000 active | ASAP1-stimulated ARF1 GTP hydrolysis, GDP FP detection | inhibition, % at 16.5 µM;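 also: 0% = vehicle with enzyme and substrate and 100% = no enzyme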
# Target sequence (Q9ULH1 325-724 limits assumed): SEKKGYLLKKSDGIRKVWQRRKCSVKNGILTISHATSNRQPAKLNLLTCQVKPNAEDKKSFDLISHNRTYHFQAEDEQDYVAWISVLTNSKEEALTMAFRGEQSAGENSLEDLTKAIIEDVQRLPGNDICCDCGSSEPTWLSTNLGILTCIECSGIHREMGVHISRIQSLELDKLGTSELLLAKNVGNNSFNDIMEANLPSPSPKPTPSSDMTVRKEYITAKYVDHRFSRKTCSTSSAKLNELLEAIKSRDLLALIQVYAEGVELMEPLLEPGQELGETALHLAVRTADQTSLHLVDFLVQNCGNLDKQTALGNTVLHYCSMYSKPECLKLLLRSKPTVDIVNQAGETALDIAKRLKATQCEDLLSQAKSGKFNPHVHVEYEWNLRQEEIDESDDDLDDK
# LEDGF integ inh = blocks HIV-1 LEDGF/p75-dependent DNA integration | TR-FRET IN-LEDGF/p75 DNA integration, Eu/Cy5 | inhibition, % at 3.7 µM | 0.64% of 370,000 active;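 active = inhibition above the screen-wide mean plus 3 SD, cut at about 13% in these data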;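 also: signal is the Cy5 over europium emission ratio at 671 and 618 nm; 0% = plate median of compound wells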
# TDP2 confirm = confirmation of human TDP2 inhibitors; AID 743263; shares compounds with TDP2 inh; recombinant human TDP2, absorbance read-out; 22% of 1,100 active; inhibition, % at 12.8 µM;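 also: 0% = vehicle with enzyme and 100% = no enzyme buffer only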
# IN multimer act = counter-screen for LEDGF/p75 integration inhibitors: HIV-1 integrase multimerization activators. activation, % at 7.7 µM. 17% of 2,000 active. TR-FRET HIV-1 integrase multimerization, biochemical. shares compounds with LEDGF integ inh. AID 1053131; in the data active = activation above about 8.9%
# TR-FRET interf = counter-screen for LEDGF/p75 integration inhibitors: TR-FRET optical interference. shares compounds with LEDGF integ inh. TR-FRET optical interference counterscreen, HIV-1 IN multimerization. inhibition, % at 7.7 µM. 2,000 tested, under 10 active. AID 1053135;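 active = inhibition above the mean over all tested compounds plus 3 SD, which no compound reached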;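 also: 0% = integrase with antibodies and DMSO and 100% = antibodies without integrase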
# LEDGF integ conf = LEDGF/p75-dependent HIV-1 integration inhibition, confirmation; shares compounds with LEDGF integ inh; TR-FRET LEDGF/p75-dependent HIV-1 integration, biochemical; inhibition, % at 3.7 µM; 36% of 2,000 active; AID 1053136; in the data active = inhibition above about 14%
# The depositor's hits bear a star; · = no result shown; ! = repeats disagree. Rule as the data show it, unless noted: active = inhibition above about 25%; inactive = the rest.
SMILES,Casp6 inh,TDP2 inh,ARFGAP1 inhibitor,ASAP1 inh,LEDGF integ inh,TDP2 confirm,IN multimer act,TR-FRET interf,LEDGF integ conf
C[c-]1[c-](C)[c-](C)[c-](C)[c-]1C.[Fe].c1cc2nccc(N3CCCC3)[c-]2c1 (stereo unspecified),38.0*!,33.8*,10.6,0.4,19.5*!,26.2*!,-0.2,1.3,49.1*
COc1ccc(OC)c(S(=O)(=O)Nc2ccc(O)c3ccccc23)c1,·,41.0*,5.1,3.8,23.1*,7.6,-0.3,1.7,-1.2
CN(C)c1ccc(C=c2c3ccccc3n3c2c2c([n+]3C)CCCC2)cc1,·,3.8,8.8,11.7,-5.5,·,·,·,·
CC(=O)NC(Cc1ccccc1)C(=O)N1CCN(C(=S)NCC(C)C)CC1 (stereo unspecified),-1.1,-1.1,-1.8,-3.2,-1.1,·,·,·,·
Cc1nnc(N/N=C/c2ccccc2O)n1N,50.1*,58.7*,2.1,-0.4,58.9*,26.3*,-0.8,4.0,-10.0
COc1cc(C(=O)c2nccc3cc(OC)c(OC)cc23)c([N+](=O)[O-])cc1OC,20.2,48.7*,-0.5,11.5,32.8*,34.9*,-0.4,1.4,44.8*
CCOc1cc(/C=C2\C(=O)N(CCC#N)N=C2C)ccc1OCC(N)=O,0.5,77.5*,6.4,2.9,15.4*,18.3,-2.7,9.6,-0.6
COc1ccc(-c2cnc3c(-c4ccc(F)cc4)cnn3c2N)cc1,-1.0,-8.7,0.7,0.5,1.4,·,·,·,·
COc1cc(N)c2ncccc2c1OC,8.7,46.5*,-6.9,-3.4,27.4*,10.0,3.3,-16.8,-2.9
COc1cc(CCNC2=CC(=O)c3ncccc3C2=O)ccc1O,91.5*,28.9*,-2.5,10.5,28.8*,34.9*,4.6,-16.3,60.0*
NC(=O)c1sc2nc3c(c(-c4ccco4)c2c1N)CCC3,27.2,26.2*,-9.7,-4.4,43.0*,1.4,1.8,-9.0,7.5
CCNC(=S)NNC(=O)c1ccccn1,·,-9.3,6.9,-2.7,-2.4,·,·,·,·
CC(=O)N(C)C[C@@H]1Oc2ncc(C#CCc3ccccc3)cc2C(=O)N([C@H](C)CO)C[C@@H]1C,-0.5,·,·,·,·,·,·,·,·
C[n+]1cccc2c(Br)ccc([O-])c21,53.3*,70.7*,12.9,-6.6,44.5*,37.4*,3.7,-12.9,60.7*
CCCC(=O)Nc1c2c(nn1-c1ccc(C)cc1C)CSC2,·,-1.6,-2.5,-4.6,-3.4,·,·,·,·
CCOc1cc(/C=N/Nc2nnc(C)n2N)ccc1O,3.4,47.9*,4.7,3.1,66.0*,4.8,0.8,-2.8,-3.9
O=C(NC1=C(NC2CCS(=O)(=O)C2)C(=O)c2ccccc2C1=O)c1ccccc1 (stereo unspecified),95.2*,27.9*,-3.0,13.3,24.8*,36.5*,1.2,-4.3,41.5*
C[C@@H]1CCCCO[C@@H](CN(C)C(=O)Nc2ccc(C(F)(F)F)cc2)[C@@H](C)CN([C@H](C)CO)C(=O)c2cc(NC(=O)NC3CCCCC3)ccc2O1,-0.1,·,·,·,·,·,·,·,·
CCOC(=O)[C@]12CCC=C1N(Cc1ccco1)C(=O)[C@H](CC(=O)N1CCCC1)C2,-2.5,9.2,2.2,-2.6,1.2,·,·,·,·
COc1ccc2oc(C(=O)OC/C(O)=C(\C#N)c3nc4ccccc4[nH]3)c(C)c2c1,0.3,13.9,-0.9,-0.5,-2.7,·,·,·,·
CCOC(=O)c1c(N)n(CCOC(=O)c2cccs2)c2nc3ccccc3nc12,·,75.5*,-0.6,7.4,32.5*,-6.2,1.0,-3.4,-3.0
O=C(CCN1C(=O)/C(=C/c2ccco2)SC1=S)Nc1ccc(O)cc1C(=O)O,69.9*,26.9*,-16.1,-3.5,78.1*,-4.3,19.3*,-97.6,46.0*
COc1cc(NCCCC(C)N)c2ncccc2c1 (stereo unspecified),·,64.2*,-6.0,2.7,30.3*,26.9*,5.5,-19.4,62.7*
CN(C)c1ccc2cc(S(=O)(=O)O)cc(O)c2c1,78.1*,54.6*,-0.1,6.7,84.3*,13.3,52.2*,-185.9,31.0*
CN(C(=O)COC(=O)Cc1c(Cl)cccc1Cl)C1CCS(=O)(=O)C1 (stereo unspecified),2.2,-3.1,-9.4,-10.1,-3.8,·,·,·,·
SMILES,Casp6 inh,TDP2 inh,ARFGAP1 inhibitor,ASAP1 inh,LEDGF integ inh,TDP2 confirm,IN multimer act,TR-FRET interf,LEDGF integ conf
CC(C)OC(=O)CCc1nc2ccccc2[nH]c1=O,·,2.1,-6.8,-8.6,4.2,·,·,·,·
COc1cc([N+](=O)[O-])cc(/C=N/NC(=O)C(C)Nc2cccc3ccccc23)c1O (stereo unspecified),3.3,-4.9,-3.0,-6.5,-0.4,·,·,·,·
CC(C)(C)c1cc(=O)n(-c2ccccc2)[nH]1,-1.4,85.0*,29.5*,3.9,22.3*,89.5*,-2.0,7.0,10.8
OC(CNCC1CCCO1)Cn1c2ccc(Cl)cc2c2cc(Cl)ccc21 (stereo unspecified),·,-5.3,5.4,-4.4,-4.8,·,·,·,·
COc1cc(Br)c(C(=O)c2nccc3cc(OC)c(OC)cc23)cc1OC,97.1*,90.8*,7.5,16.3,15.4*,56.1*,2.7,-9.7,74.6*
COc1ccc(-n2[nH]c(C)cc2=O)cc1,·,71.2*,3.7,11.8,19.4*,33.3*,0.6,-2.2,0.5
O=C(O)c1ccc(S(=O)(=O)c2ccc3c(c2)C(=O)N(c2ccc(O)cc2)C3=O)cc1,11.1,38.0*,12.5,7.8,15.9*,6.7,1.6,-8.0,6.6
CCc1nnc(N/N=C/c2c(F)cccc2Cl)n1N,0.5,57.8*,13.5,3.2,56.6*,4.5,-0.4,1.5,-6.4
O=C(Nc1ccccc1F)N1CC(=O)N2[C@H](CO)[C@H](c3ccc(C#Cc4ccc(F)cc4)cc3)[C@@H]2C1,0.0,·,·,·,·,·,·,·,·
O=c1cc(CSc2ccccc2)nc(-c2ccncc2)[nH]1,0.5,3.5,4.6,4.2,3.2,·,·,·,·
O=C(NC[C@H]1CC[C@@H]2[C@@H](CN2S(=O)(=O)c2ccccc2[N+](=O)[O-])O1)Nc1ccccc1,2.1,·,·,·,·,·,·,·,·
C[C@@H]1CN([C@H](C)CO)C(=O)c2cccc(NC(=O)NC3CCCCC3)c2O[C@H]1CN(C)S(=O)(=O)c1cccs1,-0.9,·,·,·,·,·,·,·,·
C[C@@H]1CCCCO[C@@H](CN(C)Cc2ccc(Cl)c(Cl)c2)[C@H](C)CN([C@H](C)CO)C(=O)c2cc(NC(=O)Nc3ccc(C(F)(F)F)cc3)ccc2O1,-2.2,·,·,·,·,·,·,·,·
CN1CCN(C2=C(Cl)C(=O)c3ccccc3C2=O)CC1,98.6*,68.9*,-13.4,7.2,34.2*,80.0*,3.2,-11.6,72.8*
Cc1nnc(N/N=C/c2c(Cl)cccc2Cl)n1N,4.3,52.2*,-0.9,4.1,35.3*,-5.2,-0.3,1.7,-9.5
Cc1ccc(NC(=O)CN2C(=O)N/C(=C/c3ccccc3OCc3cccc(C(=O)O)c3)C2=O)cc1,8.4,-9.2,14.4,0.3,9.7,·,·,·,·
COc1ccc(OC)c(N(CC(=O)NC2CC3CCC2C3)S(=O)(=O)c2ccccc2)c1 (stereo unspecified),1.8,1.7,2.8,-7.7,-5.5,·,·,·,·
